Screening data from PubChem BioAssay.
M1 antag: blocks the rat M1 muscarinic receptor response to acetylcholine. CHO-M1 cells, Fluo-4 calcium, ACh EC80 antagonist mode; hits give low values. B-score at 10 µM. 64,000 tested, 3.4% active. AID 628;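 active = calcium fluorescence response, raw or row-and-column corrected B-score, differing from the plate sample mean either way at a set confidence level, mostly lower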
M1 agonist: M1 muscarinic receptor agonism. CHO-M1 cells, Fluo-4 calcium fluorescence, agonist mode; hits give high values. B-score at 10 µM. 64,000 tested, 3% active;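 active = fluorescence rise, raw or as B-score row- and column-corrected plate score, outside the 99.7% band of its plate's samples, either direction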
RORa activator: RORA (human) activation. P35398. CHO-K1 Gal4-RORA LBD luciferase reporter, luminescence; percent increase over mock-subtracted basal signal. activation, % at 10 µM. 65,000 tested, 1.5% active;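 active = activation above the mean of all tested compounds plus 3 SD, cut at about 49% in these data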;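 note: 0% = DMSO-treated RORA cells and 100% = added signal equal to DMSO minus mock-transfected cells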
mHtt clearance: compounds clearing mutant huntingtin protein. HeLa Exon1htt(103Q)mCFP, aggregate imaging; zero = plate's median compound well. inhibition, % at 1.5 µM. 47,000 tested, 0.42% active;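 active = inhibition of aggregate fluorescence above about 70%, also judged a hit by eye on the cell image, limit read from the data, passing the limit was not always enough; inconclusive = no rule stated for this call; inactive = not judged a hit on image review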;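 note: cells exposed to compound for three days before fixation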
SF1 activator: activators of human nuclear receptor SF-1. Q13285. CHO-K1 Gal4-SF-1 LBD luciferase reporter; % increase over DMSO SF-1-specific signal. activation, % at 10 µM. 65,000 tested, 1.9% active. AID 522;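 active = activation above the mean activation of all tested compounds plus 3 SD, cut at about 50% in these data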
Target sequence (Q13285 whole entry, looked up, the tested form may be a part): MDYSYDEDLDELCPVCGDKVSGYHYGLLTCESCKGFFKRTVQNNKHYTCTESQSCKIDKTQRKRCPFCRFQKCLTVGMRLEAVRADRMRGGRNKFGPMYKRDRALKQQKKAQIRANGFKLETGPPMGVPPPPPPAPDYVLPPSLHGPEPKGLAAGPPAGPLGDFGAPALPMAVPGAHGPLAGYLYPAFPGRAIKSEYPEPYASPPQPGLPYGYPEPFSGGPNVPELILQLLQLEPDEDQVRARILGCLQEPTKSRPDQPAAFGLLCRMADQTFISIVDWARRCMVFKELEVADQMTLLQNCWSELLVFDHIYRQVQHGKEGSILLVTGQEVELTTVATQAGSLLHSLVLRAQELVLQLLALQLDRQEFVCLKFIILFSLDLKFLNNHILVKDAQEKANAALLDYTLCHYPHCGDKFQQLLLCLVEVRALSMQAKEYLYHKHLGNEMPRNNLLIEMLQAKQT
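Assay system – CHO-K1 cells with Gal4–hSF-1 LBD chimera plus Gal4-driven luciferase · Quantity – 4,000 cells per well · Times – compound added 1 h post-seeding, 20 h exposure at 37 °C, 5% CO2 · Measured by – luciferase light emission · Benchmarks – DMSO and mock-transfected background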
D1 mod: D1 dopamine receptor (human) allosteric modulation; HEK293 D1, CRE-luciferase, dopamine EC30 potentiation; actives deviate in either direction; B-score at 10 µM; 58,000 tested, 5.9% active; AID 641;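 active = luminescence count or its row- and column-corrected plate score outside the 99.7% band of the plate's sample wells, on either side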
* marks the source's active call; other numbers are inactive results; ? = inconclusive; / = no result given. Rows were chosen to be rich in hits. Some 11% of all compounds tested hit in one or more screens of this group.

SMILES	M1 antag	M1 agonist	RORa activator	mHtt clearance	SF1 activator	D1 mod
COC(=O)c1cccnc1-n1c(=O)c2cccnc2n(Cc2cccc(OC)c2)c1=O	1.2	-0.12	-20	/	6	1
Cc1ccc(NCc2nnc(SCC(=O)Nc3cccc(O)c3)n2CC2CCCO2)c(C)c1 (centres undefined)	0.63	1.1	-20	/	-3	-0.71
COCc1nnc(NC(=O)c2ccc(NC(C)=O)cc2)s1	0.55	0.68	-1	84*	-12	-0.37
Cc1cc(C)nc(N2CCC(C(=O)O)CC2)n1	0.28	-0.38	-10	19	-2	-0.83
CC1CCN(C(=O)c2cc(F)c(F)cc2Cl)CC1	/	/	/	5	/	/
Cc1cccc(-n2ncc3c(N(C)Cc4ccccc4)ncnc32)c1	-0.016	0.026	56*	/	64*	/
O=C(NCCc1csc(-c2ccccc2)n1)c1cccs1	-0.24	0.0023	-8	/	-13	-5.1*
Brc1ccc(-c2nc(-c3ccccc3)no2)o1	0.018	0.53	68*	/	63*	-0.068
CCc1ccccc1Nc1ccc(C(=O)O)cc1N	-0.19	-1	15	/	60*	0.84
c1ccc(-n2ncc3c(NCC4CCCO4)ncnc32)cc1 (centres undefined)	-0.87	1.8	57*	26	81*	/
CCOc1ccc(N=CC2=C(O)CC(C)(C)CC2=O)cc1	0.13	-0.22	15	14	68*	0.85
O=C(NCCN1CCOCC1)c1noc2c1CCc1ccccc1-2	0.8	1.3	77*	/	41	-0.32
CCCOC1(NC(=O)c2ccccc2)C(C)=CC(=O)C=C1C	0.63	0.087	-20	?	-8	-3.2*
O=C(CCCC1=NS(=O)(=O)c2ccccc2N1)N1CCN(c2ccc(Cl)cc2)CC1	-0.21	1.6	12	/	18	-0.75
Cc1cnc(NC(=O)c2ccco2)s1	0.27	-0.18	71*	/	53*	/
CCC(Sc1nc2c(c(=O)n1CC)SC(C)C2)C(=O)OC (centres undefined)	/	/	/	-1	/	/
Oc1ccc(C(=S)N2CCCCC2)cc1Cl	-0.039	0.44	24	/	-16	0.6
O=c1[nH]c(CN2CCN(CCO)CC2)nc2ccccc12	-0.0089	-0.97	4	77*	5	-0.31
Nc1ccc(C(=O)OCCCc2nc3ccccc3[nH]2)cc1	0.86*	0.32	-8	/	-4	-0.67
CCCCS(=O)(=O)/C=C\C=C/S(=O)(=O)CCCC	0.46	0.26	-91	54	-96	-2.4*
Oc1c(C(c2ccccc2)N2CCc3ccccc3C2)sc2ncnn12 (centres undefined)	-0.31	-0.94	18	-5	12	0.082
Cc1ccc(Cl)cc1NC(=O)Cn1cc2c(n1)CCCC2	0.4	0.34	-22	-28	-14	1.2
Cc1c(C)n(Cc2ccccc2)c2ncnc(N)c12	-0.18	-2.3	-14	/	-9	-2.8*
CCOC(=O)N1CCC(Nc2nc3ccccc3nc2NS(=O)(=O)c2ccc(Cl)cc2)CC1	-0.00037	1.6	21	36	54*	-1.7
Cc1ccc(NC(=O)c2ccc3ccccc3n2)nc1	-0.6	0.39	23	-25	33	-1.4
SMILES	M1 antag	M1 agonist	RORa activator	mHtt clearance	SF1 activator	D1 mod
O=C(O)CCn1c(-c2ccccc2)cc2c1CCCC2=O	0.72*	0.45	27	/	-11	/
CC(=O)Nc1ccc(OC(F)(F)C(F)C(F)(F)F)c(NC(C)=O)c1 (centres undefined)	2.4	-0.11	-4	66	-6	0.52
Cc1cc(C)n2nc(C(=O)NCc3ccccc3)cc2n1	0.43	-0.0091	23	-20	7	0.63
COc1ccc2c(CC(=O)Nc3ccc(OC)c(NS(=O)(=O)c4ccc(F)cc4)c3)coc2c1	0.48	-1.5	-11	/	4	-1.2
CCc1cccc2c(C#N)cn(CC(=O)NCc3ccco3)c12	0.21	-0.0084	7	/	-12	-0.29
C=CCN(c1ccccc1)S(=O)(=O)c1ccc2c(c1)oc(=O)n2C	-1.9	-2	13	-16	14	-0.3
CS(=O)(=O)N(CCc1ccccc1)CC(=O)NCc1cccnc1	0.52	-0.38	-5	/	7	0.024
CCC(CO)Nc1ncnc2c1cnn2-c1ccc(Cl)cc1 (centres undefined)	-0.71	1.5	28	46	35	-5.7*
CC1=C(C#N)C(Nc2ccc(Cl)cn2)(C(F)(F)F)C(=O)N1 (centres undefined)	/	/	/	-15	/	/
CNCc1ccccc1Sc1ccc(OC)c(OC)c1	/	/	/	14	/	/
Cc1cc(NCCN2CCOCC2)n2ncc(-c3ccccc3)c2n1	0.0091	0.92	66*	/	91*	-0.62
COc1ccc(/C=N\NC(=O)C2=NNC(=O)C2C)cc1 (centres undefined)	/	/	/	26	/	/
c1ccc(CCn2nnnc2CN2CCCc3ccccc32)cc1	0.72	0.69	51*	-15	21	0.18
C=CCn1c(=N)n(CC(O)COc2ccccc2OC)c2ccccc21 (centres undefined)	-1.1	-0.035	-14	56	9	-5.4*
COc1ccc(-c2cc3nc4c(c(N5CCC6(CC5)OCCO6)n3n2)CCCC4)cc1	-0.76	-0.19	3	/	7	3.7*
Cc1c(O)ccc2c3c(c(=O)oc12)CCCC3	-0.24	-1.5	-8	36	-10	0.11
CCN1CCN(c2nc3ccccc3nc2C(C#N)C(=O)OCc2ccccc2)CC1 (centres undefined)	-0.93	-2.7	20	/	2	-3.9
Cc1ccc(CNC(=O)CSc2n[nH]c(N)n2)cc1	0.025	-0.24	-11	82*	25	-0.026
Cc1nc2ccccc2c(=O)n1/N=C/c1ccccn1	0.63	0.99	26	/	50*	0.75
O=C(Cn1nnc(-c2ccc(Cl)cc2)n1)NCC1CCCCC1	1.3	0.34	-4	/	-1	-0.61
Cn1c(C(=O)NCCCN2CCN(c3ccccc3F)CC2)cc2c(=O)n(C)c3ccccc3c21	-1.7	0.53	-13	/	17	-2.6*
COc1ccc2c(c1)Cc1sc(NC(C)=O)nc1-2	0.41	-0.45	42	5	77*	-1.2
Cc1c(C(=O)NC2=NCCS2)oc2ccccc12	0.3	-0.092	6	/	5	-4.9*
O=C1CC(N2CCN(C3CCc4ccccc4C3)CC2)C(=O)N1c1ccccc1 (centres undefined)	-2.9	-0.76	3	/	-6	-0.39
O=C(/C=C/Nc1ccc(F)cc1)c1ccco1	0.52	2.1	35	-71	31	-7.3*
SMILES	M1 antag	M1 agonist	RORa activator	mHtt clearance	SF1 activator	D1 mod
O=C(CN1CCN(S(=O)(=O)c2ccc(Cl)cc2)CC1)Nc1ccc2c(c1)OCO2	-0.86	0.21	-6	/	10	-1.3
COc1cccc(NC(=O)N(CCCN2CCOCC2)C(C)c2cc3ccccc3o2)c1 (centres undefined)	/	/	/	7	/	/
COC(C)(C)[C@]12CC(O)(c3ccccc3)ON1[C@H]1CCCCC1N2O (some centres undefined)	0.1	0.34	2	/	4	3.1
Clc1ccc(OCc2nnc(-c3ccccc3Br)o2)cc1	0.074	-0.68	17	28	8	1.1
CCSc1nnc(NC(=O)c2ccc(C)o2)s1	0.39	0.16	34	-57	46	-0.079
Cc1nnc(SCC(=O)NCc2ccc3c(c2)OCO3)[nH]c1=O	0.26	-0.11	-9	/	14	0.67
O=C(NCCSc1ccccc1)c1cccnc1	0.83	-1.2	78*	/	62*	-0.29
